The source made the active and inactive calls. The rule behind the calls is not given here.
Legend:
[1] = molecular target: T1, C-C chemokine receptor type 2 (Homo sapiens, UniProt P41597); test: Antagonist activity at human CCR2 expressed in human U2OS cell membranes as [35S]GTPgammaS binding level at 250 nM pre-incubated for 30 mins followed by drug wash out before CCL2 stimulation and followed by further incubation for 90 mins by scintillation counting method relative to control; assay type: functional; parameters: scale not given: the % may be the effect or the level left; conditions: Cell membrane, filed as antagonist
Outline: (§1)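 U2OS-CCR2 membranes (40 μg) preincubated with or without single compound concentration (600 or 250 nM) in 50 mM Tris-HCl pH 7.4/5 mM MgCl2, then four centrifugation/wash cycles (unwashed: final spin only). Resuspended in buffer with NaCl, EDTA, BSA, saponin 0.5 mg/mL, GDP 10 μM and 20 nM CCL2. 30 min at 25 °C, then [35S]GTPγS 0.3 nM 90 min, filtration; expressed relative to CCL2 alone.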
Target sequence in this assay (P41597 whole entry, looked up): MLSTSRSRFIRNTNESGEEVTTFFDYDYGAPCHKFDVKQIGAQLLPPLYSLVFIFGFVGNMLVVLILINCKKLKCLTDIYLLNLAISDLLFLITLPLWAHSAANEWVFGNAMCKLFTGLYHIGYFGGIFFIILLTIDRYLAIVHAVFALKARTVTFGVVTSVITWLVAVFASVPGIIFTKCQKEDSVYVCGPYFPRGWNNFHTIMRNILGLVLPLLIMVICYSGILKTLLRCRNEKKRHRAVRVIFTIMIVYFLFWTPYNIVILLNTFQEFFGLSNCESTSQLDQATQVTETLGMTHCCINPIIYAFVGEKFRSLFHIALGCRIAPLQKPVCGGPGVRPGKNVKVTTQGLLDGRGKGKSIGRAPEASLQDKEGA

[2] = molecular target: T1, C-C chemokine receptor type 2; test: (§2) Displacement of [3H]-CCR2-RA-(R) from human CCR2b expressed in human U2OS cell membranes assessed as radio ligand binding recovery at 10 times IC50 incubated for 2 hrs after pre-treatment with iodoacetamide for 30 mins and followed by extensive washing and centrifugation cycles before addition of [3H]-CCR2-RA-[R] for 2 hrs by scintillation counting method; conditions: Cell membrane
Target sequence in this assay (P41597 whole entry, looked up): as above

[3] = test system: CHO; test: as §2, with “CCR2 C75S mutant” for “CCR2b”, “CHO” for “human U2OS”, “hrs” for “hrs after pre-treatment with iodoacetamide for 30 mins and”; conditions: Cell membrane
[4] = test system: CHO; test: as §2, with “CCR2 C70S mutant” for “CCR2b”, “CHO” for “human U2OS”, “hrs” for “hrs after pre-treatment with iodoacetamide for 30 mins and”; conditions: Cell membrane
[5] = Displacement of [3H]-CCR2-RA-[R] from human CCR2 C232S mutant expressed in CHO cell membranes incubated for 2 hrs by scintillation counting method; parameters: species or system Cell membrane
[6] = Displacement of [3H]-CCR2-RA-[R] from human CCR2 C70S mutant expressed in CHO cell membranes incubated for 2 hrs by scintillation counting method; parameters: species or system Cell membrane
[7] = Displacement of [3H]-CCR2-RA-[R] from human CCR2 C75S mutant expressed in CHO cell membranes incubated for 2 hrs by scintillation counting method; parameters: species or system Cell membrane
[8] = GSH reactivity at 1 mM in presence of 80 uM reduced glutathione measured at 37 degC for over 4 hrs; assay type: physicochemical; conditions: 1000 µM
[9] = molecular target: T1, C-C chemokine receptor type 2; test: Displacement of [3H]-CCR2-RA from human CCR2b expressed in human U2OS cell membranes incubated for 2 hrs by scintillation counting method; conditions: for Activity: Cell membrane, filed as antagonist
Outline: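 U2OS-CCR2 membranes (5–30 μg protein) in 50 mM Tris-HCl pH 7.4, 5 mM MgCl2, 0.1% CHAPS. Coincubation 2 h at 25 °C with competitor 0.01 nM–10 μM and ~6 nM [3H]-CCR2-RA. Nonspecific binding with 10 μM JNJ-27141491. GF/B filtration, scintillation counting, IC50 by sigmoidal fit, Ki by Cheng–Prusoff.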

[10] = molecular target: T1, C-C chemokine receptor type 2; test: Ratio of IC50 for antagonist activity at human CCR2 expressed in HEK293 cells assessed as inhibition of beta-arrestin recruitment pre-incubated for 20 mins followed by drug wash out before CCL2 stimulation and followed by further incubation for 90 mins by NanoBiT CCR2 assay to IC50 for antagonist activity at human CCR2 expressed in HEK293 cells assessed as inhibition of beta-arrestin recruitment pre-incubated for 20 mins before CCL2 stimulation and followed by further incubation for 90 mins by NanoBiT CCR2 assay
Target sequence in this assay (P41597 whole entry, looked up): as above

[11] = molecular target: T1, C-C chemokine receptor type 2; test: as §2, with “hrs” for “hrs after pre-treatment with iodoacetamide for 30 mins and”; conditions: Cell membrane, filed as antagonist
Target sequence in this assay (P41597 whole entry, looked up): as above

[12] = molecular target: T1, C-C chemokine receptor type 2; test: Antagonist activity at human CCR2 expressed in human U2OS cell membranes as inhibition of [35S]GTPgammaS binding pre-incubated for 30 mins before CCL2 stimulation and followed by further incubation for 90 mins by scintillation counting method; assay type: functional, Cell membrane; conditions: for inhibition: Cell membrane, filed as antagonist
Outline: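 Preincubation 30 min at 25 °C with increasing ligand plus EC80 CCL2 (20 nM). [35S]GTPγS 0.3 nM added for 90 min at 25 °C, then filtration and scintillation counting. Basal without ligand/chemokine; pIC50 by sigmoidal fit.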

[13] = molecular target: T1, C-C chemokine receptor type 2; test: Displacement of [3H]-CCR2-RA-[R] from wild type human CCR2 expressed in CHO cell membranes incubated for 2 hrs by scintillation counting method; parameters: species or system Cell membrane
Target sequence in this assay (P41597 whole entry): as the sequence (P41597 whole entry, looked up) above

[14] = test system: CHO; test: as §2, with “CCR2 C232S mutant” for “CCR2b”, “CHO” for “human U2OS”, “hrs” for “hrs after pre-treatment with iodoacetamide for 30 mins and”; conditions: Cell membrane
[15] = Stability in pH 7.4 Tris-HCl containing 5 mM MgCl2 and 0.1% CHAPS assessed as intact compound level measured at room temperature; assay type: physicochemical; conditions: buffer, pH 7.4, 5000 µM
[16] = molecular target: T1, C-C chemokine receptor type 2; test: as §2, with “N-ethylmaleimide” for “iodoacetamide”; conditions: Cell membrane
Target sequence in this assay (P41597 whole entry, looked up): as above

[17] = molecular target: T1, C-C chemokine receptor type 2; test: Displacement of [3H]-CCR2-RA-(R) from human CCR2b expressed in human U2OS cell membranes pre-incubated for 4 hrs before radio ligand addition and measured after 20 mins by scintillation counting method; parameters: species or system Cell membrane
Target sequence in this assay (P41597 whole entry): as the sequence (P41597 whole entry, looked up) above

[18] = molecular target: T2, C-C chemokine receptor type 1 (Homo sapiens, UniProt P32246); test: Antagonist activity at human CCR1 expressed in human U2OS cell membranes as inhibition of [35S]GTPgammaS binding pre-incubated for 30 mins before CCL3 stimulation and followed by further incubation for 90 mins by scintillation counting method; assay type: functional, Cell membrane
T2 sequence (P32246 whole entry): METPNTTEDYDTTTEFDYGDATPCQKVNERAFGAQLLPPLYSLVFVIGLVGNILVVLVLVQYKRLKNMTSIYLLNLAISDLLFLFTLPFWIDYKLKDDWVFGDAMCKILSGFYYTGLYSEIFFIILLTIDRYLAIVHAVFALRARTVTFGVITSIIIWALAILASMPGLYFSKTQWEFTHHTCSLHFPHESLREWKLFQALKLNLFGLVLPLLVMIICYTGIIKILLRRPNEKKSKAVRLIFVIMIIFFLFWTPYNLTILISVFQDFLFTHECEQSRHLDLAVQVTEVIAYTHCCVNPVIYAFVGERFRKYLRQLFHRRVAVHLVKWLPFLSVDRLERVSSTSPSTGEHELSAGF

[19] = molecular target: T1, C-C chemokine receptor type 2; test: Antagonist activity at human CCR2 expressed in HEK293 cells assessed as inhibition of beta-arrestin recruitment pre-incubated for 20 mins before CCL2 stimulation and followed by further incubation for 90 mins by NanoBiT CCR2 assay based
Target sequence in this assay (P41597 whole entry): as the sequence (P41597 whole entry, looked up) above

[20] = test system: CHO; test: as §2, with “CCR2 […] mutant” for “CCR2b”, “CHO” for “human U2OS”, “hrs” for “hrs after pre-treatment with iodoacetamide for 30 mins and”; conditions: Cell membrane
[21] = molecular target: T1, C-C chemokine receptor type 2; test: Displacement of [3H]-CCR2-RA-(R) from human CCR2b expressed in human U2OS cell membranes pre-incubated for 0 hrs before radio ligand addition and measured after 20 mins by scintillation counting method; parameters: species or system Cell membrane
Target sequence in this assay (P41597 whole entry): as the sequence (P41597 whole entry, looked up) above

[22] = molecular target: T1, C-C chemokine receptor type 2; test: Antagonist activity at human CCR2 expressed in human U2OS cell membranes as [35S]GTPgammaS binding level at 250 nM pre-incubated for 30 mins before CCL2 stimulation and followed by further incubation for 90 mins by scintillation counting method relative to control; assay type: functional; parameters: scale not given: the % may be the effect or the level left; conditions: Cell membrane, filed as antagonist; outline: as §1
Target sequence in this assay (P41597 whole entry, looked up): as the sequence (P41597 whole entry, looked up) above

[23] = Displacement of [3H]-CCR2-RA-[R] from human CCR2 C70S/C75S/C232S mutant expressed in CHO cell membranes incubated for 2 hrs by scintillation counting method; parameters: species or system Cell membrane
[24] = molecular target: T1, C-C chemokine receptor type 2; test: as §2, with “from wild type” for “from”, “CCR2” for “CCR2b”, “CHO” for “human U2OS”, “hrs” for “hrs after pre-treatment with iodoacetamide for 30 mins and”; conditions: Cell membrane, filed as antagonist
[25] = molecular target: T1, C-C chemokine receptor type 2; test: Antagonist activity at human CCR2 expressed in HEK293 cells assessed as inhibition of beta-arrestin recruitment pre-incubated for 20 mins followed by drug wash out before CCL2 stimulation and followed by further incubation for 90 mins by NanoBiT CCR2 assay based
Target sequence in this assay (P41597 whole entry): as the sequence (P41597 whole entry, looked up) above

N#CSCCNC(=O)c1ccc(Oc2ccc(Cl)cc2NS(=O)(=O)c2ccc(Cl)c(C(F)(F)F)c2)cc1
Activity [1]: -24% | Activity [2]: 93% | Activity ([3]; filed as antagonist): 30% | Activity ([4]; filed as antagonist): Active | IC50 [5]: 1 nM | pIC50 [5]: 8.8 | pIC50 [6]: 8.4 | IC50 [7]: 5 nM | pIC50 [7]: 8.4 | Stabilty [8]: Stable | Activity [9]: Dose-dependent effect | Ki ([9]; read-out: Ki): 4 nM | Ratio IC50 [10]: 2.5 | Activity [11]: 27% | IC50 [12]: 33 nM | inhibition [12]: Dose-dependent effect | IC50 ([13]; read-out: IC50): 2 nM | IC50 ([13]; read-out: pIC50 (converted)): 1.58 nM | Activity ([14]; filed as antagonist): Active | Stabilty [15]: > 6 h | Activity [16]: inactive | Ki ([17]; read-out: Ki): 0.7 nM | IC50 [18]: 5010 nM | IC50 [19]: 4 nM | Activity [20]: inactive | Ki ([21]; read-out: Ki): 2.4 nM | Ki ([21]; read-out: pKi (converted)): 2 nM | Activity [22]: -5% | IC50 [23]: 16 nM | pIC50 [23]: 7.8 | Activity [24]: 9% | IC50 [25]: 10 nM

O=C(O)c1ccc(Oc2ccc(Cl)cc2NS(=O)(=O)c2ccc(Cl)c(Cl)c2)cc1
Activity [2]: 104% | Activity [3]: 100% | Activity [4]: 100% | pIC50 [5]: 7.9 | Stabilty [8]: Unstable | Activity [9]: Dose-dependent effect | inhibition [12]: Dose-dependent effect | Activity [14]: 100% | Stabilty [15]: > 6 h | Activity [16]: inactive | Ki ([17]; read-out: pKi (converted)): 6.31 nM | Activity [20]: inactive

C=CC(=O)NCCNC(=O)c1ccc(Oc2ccc(Cl)cc2NS(=O)(=O)c2ccc(Cl)c(C(F)(F)F)c2)cc1
Activity [9]: Dose-dependent effect | Ki ([9]; read-out: Ki): 22 nM

O=C(NCCN=C=S)c1ccc(Oc2ccc(Cl)cc2NS(=O)(=O)c2ccc(Cl)c(C(F)(F)F)c2)cc1
Activity [9]: Dose-dependent effect | Ki ([9]; read-out: Ki): 31 nM

O=C(NCCNC(=O)c1ccc(S(=O)(=O)F)cc1)c1ccc(Oc2ccc(Cl)cc2NS(=O)(=O)c2ccc(Cl)c(C(F)(F)F)c2)cc1
Activity [9]: Dose-dependent effect | Ki ([9]; read-out: Ki): 89 nM | Ki ([9]; read-out: pKi (converted)): 63.1 nM
